Screening data as filed in PubChem.
Hits are enriched below; roughly 3.4% of the tested compounds scored in any of these assays.
Arrestin-AP2 inh = human beta-arrestin and AP2 interaction inhibition | FITC-arrestin peptide / GST-AP2 beads, flow cytometry; AP2 beta2 appendage carries R879A mutation | inhibition, % at 10 µM | 340,000 compounds, 0.31% hits | AID 504490;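 active = inhibition above a set limit, near 3 SD of compounds lacking own fluorescence, cut at about 54% in these data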;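 also: plate controls were DMSO wells for no effect and 5 µM unlabelled arrestin peptide for full effect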
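system = GST-tagged AP2 beta2-adaptin appendage (R879A) on 4 µm glutathione beads | reagent = FITC-labelled arrestin peptide probe, 50 nM final | schedule = compound with beads 12 min RT, then probe 1 h RT | signal = HyperCyt-sampled flow cytometry, FL1 channel, ex 488/em 535 nm | read-out = percent response from loss of bead-bound FITC fluorescence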
A3G deaminase = inhibitors of human APOBEC3G DNA deaminase; inhibition, % at 20 µM; recombinant A3G, ssDNA deamination FAM/TAMRA fluorescence; 330,000 compounds, 0.28% hits; Q9HC16;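 active = inhibition of at least 40% at 20 µM, with no more than 30% in the related APOBEC3A deaminase screen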;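 also: plate controls were DMSO wells with A3G for no effect and wells lacking A3G enzyme for full effect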
UCH37 inh = blocks the human deubiquitinase UCH37 | Q9Y5K5 | purified proteasome/UCH37, Ub-AMC cleavage fluorescence | inhibition, % (concentration not given with the values) | 330,000 compounds, 0.33% hits;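 active = mean inhibition over replicate wells above about 20%, limit read from the data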;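 also: 0% = compound-free wells with enzyme and 100% = wells lacking proteasome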
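Assay system: Proteasome-bound UCH37. Buffer or medium: pH 7.4 Tris-HCl (50 mM) with ovalbumin, ATP-MgCl2, DTT. Incubation: 30 min preincubation with enzyme, 25 min cleavage at room temperature. Measured by: fluorescence, ex 355 nm, em 460 nm. Read-out basis: percent inhibition. Control set: wells without proteasome as full block, compound-free enzyme plus substrate as uninhibited.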
AHR act = human AHR activation. AHR-responsive luciferase reporter cells, luminescence. 320,000 compounds, 2.5% hits. P35869. activation, % at 5 µM; in the data active = activation above about 47%;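 also: 0% = vehicle wells and 100% = reference agonist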
A3A deaminase = blocks human APOBEC3A ssDNA deamination; P31941; recombinant A3A, FAM/TAMRA ssDNA deamination fluorescence; inhibition, % at 20 µM; 330,000 compounds, 0.41% hits; AID 493011;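 active = at least 40% inhibition at 20 µM here, with at most 30% in a related deaminase screen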;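 also: plate controls were A3A with DMSO for no effect and wells lacking A3A enzyme for full effect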
PolyA inh = blocks polyadenylation in yeast reporter cells; S. cerevisiae SKY197-pL101 polyadenylation reporter, beta-gal luminescence; efflux-impaired pdr1/pdr3 knockout yeast; score 100 = 6 SD above DMSO; activity score, % at 12 µM; 300,000 compounds, 0.02% hits;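 active = lowest replicate activity score at least 50, where 100 means six control SD above control mean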;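 also: yeast exposed to compound for 9 h at 30 °C; higher score means more reporter readthrough which indicates perturbed polyadenylation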
* marks the source's active call; other numbers are inactive results; nt = no result given.

SMILES | Arrestin-AP2 inh | A3G deaminase | UCH37 inh | AHR act | A3A deaminase | PolyA inh
COc1ccc(OCC(=O)NN=C(C)c2cc3ccccc3o2)cc1 | nt | nt | -11 | nt | nt | nt
CSc1ccccc1C(=O)Nc1nc2ccccc2[nH]1 | 2 | 0 | 2 | 68* | -6 | -10
COc1ccc(NC(=O)c2oc3ccccc3c2NC(=O)C2CC2)cc1 | -10 | -8 | -12 | 72* | -2 | -16
O=C(CSc1nnc(SCc2ccccc2Cl)s1)NN=Cc1ccc(C(=O)O)cc1 | nt | nt | 3 | nt | nt | nt
COc1ccc(C)cc1NC(=O)c1cc2ccccc2o1 | 0 | -6 | -4 | 11 | -2 | 17
CC(=O)Nc1ccc(S(=O)(=O)NNC(=O)c2cc3c4ccccc4n(C)c3s2)cc1 | -6 | 0 | -9 | 75* | 0 | -22
O=C(/C=C/Nc1ccccc1F)c1cccs1 | 4 | 10 | 0 | 57* | 18 | 5
CC(=NNC(=O)CN1CCN(Cc2ccccc2Cl)CC1)c1ccco1 | nt | nt | 4 | nt | nt | nt
COC(=O)c1ccc(C=NN2CCN(Cc3ccc(C)cc3)CC2)cc1 | nt | nt | 3 | nt | nt | nt
CCOc1nc(-c2ccncc2)nc2ccccc12 | 12 | -5 | 1 | 114* | 1 | -35
O=C1c2ccccc2C(=O)c2cc(NC(=O)C3CC3)ccc21 | 10 | 1 | 3 | 168* | -3 | -37
CCOC(=O)NN=Cc1ccc(OC/C=C/c2ccccc2)c(OC)c1 | nt | nt | -2 | nt | nt | nt
CC1Oc2ccccc2OC1C(=O)Nc1ccccn1 (configuration not stated) | -3 | 2 | 1 | 68* | 2 | -4
CCN1CCCC1CN(Cc1cc2ccc(C)cc2[nH]c1=O)C(=S)Nc1cccc(OC)c1 (configuration not stated) | -3 | 0 | 4 | 59* | 1 | -15
CCOC(=O)c1csc(NN=C2CCc3ccccc32)n1 | nt | nt | 5 | nt | nt | nt
NC(=O)c1c(N=Cc2cccs2)sc2c1CCCC2 | nt | nt | -16 | nt | nt | nt
Cc1ccc(C=NNC(=O)c2ccncc2)o1 | nt | nt | 18 | nt | nt | nt
Fc1ccc(-c2csc(-c3cccnc3)n2)cc1F | 1 | -9 | -1 | 68* | -4 | -18
CC(=O)c1cn(CC(=O)Nc2ccc(C)cc2)c2ccccc12 | -7 | -4 | 20* | 12 | -1 | -5
O=c1c2cnn(-c3ccccc3)c2ncn1Cc1ccccc1 | 5 | -4 | 2 | 3 | -5 | 18
Cc1c(Cl)cccc1Nc1nc(NCCO)c2ccccc2n1 | 30 | -5 | -15 | 57* | -3 | -1
CC(C)CS(=O)(=O)C1=NN2C(=N)/C(=C\c3ccc(OC(=O)c4ccco4)cc3)C(=O)N=C2S1 | 1 | -1 | nt | 3 | -2 | -3
ON=Cc1cccn1-c1ccc(Br)cc1 | nt | nt | 4 | nt | nt | nt
CCOc1ccccc1NC(=O)c1cccc2ccccc12 | 28 | -2 | 0 | 74* | -2 | 6
COc1ccc(O[C@H]2C=C[C@@H](c3ccccc3)O[C@@H]2COC(=O)CCC(C)=NO[C@@H](C)CN2CCCCc3nc(C)c(C)cc32)cc1 | nt | nt | -4 | nt | nt | nt
SMILES | Arrestin-AP2 inh | A3G deaminase | UCH37 inh | AHR act | A3A deaminase | PolyA inh
CC1(C)CCC(=O)N2CC[C@H]3C[C@H](OC(=O)Nc4ccc5c(c4)OCO5)C[C@@H]1[C@H]32 | -11 | -6 | 5 | 60* | 2 | -13
Cc1cc(C(=O)NN=C2CCCC(=O)C2)c(C)n1-c1ccccc1 | nt | nt | 1 | nt | nt | nt
OC(COc1ccc2ccccc2c1Br)Cn1ccnc1 (configuration not stated) | 0 | -5 | 2 | 70* | -4 | 10
O=C(Nc1c(C(=O)N2CCC(N3CCCCC3)CC2)oc2ccccc12)c1ccc(F)cc1 | -1 | -1 | 2 | -6 | -4 | -11
Cc1[nH]c2ccccc2c1/C=N/NC(=O)c1cccc([N+](=O)[O-])c1 | 6 | -3 | nt | 48* | 1 | 3
Cc1n[nH]c(=S)n1N=Cc1ccc(Br)o1 | nt | nt | -2 | nt | nt | nt
CCOC(=O)C1=C(C)N[C@@]2(O)c3ccccc3C(=O)[C@@]12O | 3 | 1 | 18 | 4 | 5 | 4
CC(NC(=O)c1ccc(Br)cc1Br)c1ccccc1 (configuration not stated) | -8 | -4 | nt | 0 | -2 | 62*
C(#Cc1c(-c2ccsc2)sc2ccccc12)c1ccsc1 | nt | -4 | -8 | 72* | 3 | nt
CCOC(=O)c1cc(C(O)(C(F)(F)F)C(F)(F)F)c(N=CN(C)C)o1 | nt | nt | 1 | nt | nt | nt
O=C(O)c1cccc([N+](=O)[O-])c1C(=O)Nc1ccc2ccccc2c1 | -9 | -4 | nt | 60* | -8 | -3
CN(C)CCCN(C(=O)/C=C/c1cccs1)c1nc2ccc(F)cc2s1 | 10 | -8 | -1 | 3 | -3 | 11
c1cncc(-c2noc(-c3cccc4ccccc34)n2)c1 | 3 | -2 | -20 | 59* | 5 | -26
COc1cc([N+](=O)[O-])cc(C=NNC(=O)Cn2nc(C)cc2C)c1O | nt | nt | 14 | nt | nt | nt
COc1ccccc1C(=O)NCC(=O)Nc1ccc2c(c1)CCC2 | -6 | 7 | 3 | 70* | 2 | nt
Cc1cc2ncn(N=Cc3ccc4c(c3)OCO4)c2cc1C | nt | nt | -37 | nt | nt | nt
CSc1nc(-c2ccccc2)nc(N2CCOCC2)c1C(C)=O | -10 | -3 | 2 | 69* | 15 | -12
Cc1cc(C)cc(NC2=C(N)C(=O)c3ccccc3C2=O)c1 | 11 | -3 | 4 | 55* | -3 | 8
O=C(/C=C/c1c(Cl)nc2ccccn12)N1CCCCC1 | 5 | -5 | 8 | 59* | -2 | 3
COc1ccc(OC(=O)c2cccc(S(=O)(=O)N3CCCC3)c2)cc1 | -1 | -2 | 5 | 0 | 2 | -5
N#CCSc1nc2ccccc2c2nc3ccccc3n12 | -1 | -7 | 1 | 48* | 1 | -57
Nc1cc(-c2nc3ncccc3o2)ccc1Cl | 22 | 2 | -122 | 59* | 5 | 6
Nc1c2c(nc3c1CCCC3)CCCC2 (tested in a mixture with another compound) | 7 | -5 | 1 | 9 | 5 | 9
CCN1C(=NCc2ccccc2)N[C@@H](c2ccccc2)[C@H](C(=O)OC)[C@H]1C | -22 | 32 | 6 | 3 | 55 | -8
O=[N+]([O-])c1ccc(-c2nc(C(Cl)Cl)c3ccccc3n2)cc1 | 1 | -3 | 5 | 75* | -3 | -6
N/C(=N\OC(=O)c1ccc(Cl)c(Cl)c1)c1ccccn1 | 13 | -4 | -1 | 72* | 6 | -20
C[C@H](NC(=O)c1nc[nH]c1C(=O)N[C@@H](Cc1ccccc1)C(=O)OCc1ccccc1)C(=O)OC(C)(C)C | 4 | -12 | 1 | 1 | -3 | 23
COc1ccc(CNC(=O)Cn2ncn3cccc3c2=O)cc1 | nt | -5 | 1 | 71* | -2 | 12
